Source: PubChem (Johns Hopkins Ion Channel Center)
Hits are enriched below; roughly 3.5% of the tested compounds scored in any of these assays.
MrgX1 antag – antagonists of human MrgX1 receptor, primary screen, HEK293 cells, Fluo-4 calcium flux; Mas-related G-protein coupled receptor member X1 (Homo sapiens), Q96LB2; BAM8-22 antagonism; stronger effect = lower value; B-score at 10 µM; actives 1.3% (n = 310,000); AID 588676, 2011;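 active means calcium-response B-score plate-corrected more than 3 library SD below zero, starting fluorescence within 5 deviations, no agonist response on first addition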;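 further: peak minus trough fluorescence over baseline after final BAM8-22 challenge near maximal dose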
Target sequence (Q96LB2 whole entry, looked up): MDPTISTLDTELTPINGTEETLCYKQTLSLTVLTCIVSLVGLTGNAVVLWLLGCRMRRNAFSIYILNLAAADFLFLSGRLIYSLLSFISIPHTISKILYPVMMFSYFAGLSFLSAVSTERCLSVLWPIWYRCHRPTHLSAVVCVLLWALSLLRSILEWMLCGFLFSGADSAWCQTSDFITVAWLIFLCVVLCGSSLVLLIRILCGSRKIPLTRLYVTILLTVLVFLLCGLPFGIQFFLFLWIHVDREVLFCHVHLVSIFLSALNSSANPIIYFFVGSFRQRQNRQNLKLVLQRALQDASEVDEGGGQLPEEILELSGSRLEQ
MrgX1 ag – agonists of human MrgX1 receptor, primary screen, HEK293 cells, Fluo-4 calcium flux; Fluo-4 calcium fluorescence, agonist mode; stronger effect = higher value; Mas-related G-protein coupled receptor member X1 (Homo sapiens), Q96LB2; actives 0.44% (n = 310,000); B-score at 10 µM;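 active means calcium response B-score plate-corrected fluorescence ratio at least 3 library SD, with starting fluorescence B-score inside 5 SD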
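System: HEK293 cells stably expressing human MrgX1 receptor; Dosing: test compound in the initial addition of three; Schedule: overnight plating, then 30 min 37 °C plus 30 min room-temperature dye loading; Detection: kinetic calcium dye fluorescence, Fluo-4 NW; Controls: per-plate positive and negative controls for Z′ factor.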
RGS4 block – RGS4 inhibitors, primary screen, cell-based, HEK293 M3R inducible RGS4, calcium flux | B-score at 10 µM | AID 463165, 2010 | Fluo-4 calcium flux; stronger effect = higher value; triggered by carbachol at its EC20 | actives 0.45% (n = 310,000);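 active means B-score, a plate-corrected calcium signal, over three deviations above library mean, with baseline fluorescence within five deviations of library mean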;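 further: RGS4 expression induced by doxycycline in cells with stable M3 receptor; B-score is computed from the integrated fluorescence ratio over baseline after carbachol; higher B-score means a larger calcium signal and so more RGS4 inhibition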
Target sequence (P49798 whole entry, looked up): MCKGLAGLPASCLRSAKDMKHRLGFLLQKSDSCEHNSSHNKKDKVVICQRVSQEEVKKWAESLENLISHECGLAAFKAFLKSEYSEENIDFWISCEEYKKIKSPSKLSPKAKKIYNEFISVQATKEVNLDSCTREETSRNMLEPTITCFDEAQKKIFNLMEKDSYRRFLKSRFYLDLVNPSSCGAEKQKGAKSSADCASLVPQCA
MrgX1 PAM – positive allosteric modulators of MrgX1, primary screen, HEK293 cells, Fluo-4 calcium flux | Mas-related G-protein coupled receptor member X1 (Homo sapiens), Q96LB2 | actives 0.63% (n = 310,000) | FDSS; stronger effect = higher value | B-score at 10 µM;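 active means plate-corrected calcium response at least 3 library SD above typical, normal starting fluorescence, not activating the receptor alone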;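 further: compound read alongside a low EC10 to EC30 dose of BAM8-22 agonist; peak minus trough fluorescence over baseline measured at the second addition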
RGS4 pot – RGS4 potentiators or activators, primary screen, cell-based, HEK293 M3R inducible RGS4, calcium flux; AID 463111, 2010; B-score at 10 µM; actives 0.92% (n = 310,000); carbachol calcium flux Fluo4; stronger effect = lower value;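 active means B-score of the integrated calcium signal more than 4 SD below the library mean, with starting fluorescence not abnormally high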;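 further: negative B-score means reduced calcium response which marks RGS4 activation or potentiation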
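Reagent: ECmax carbachol challenge; Test system: M3R-expressing HEK293 line, RGS4 induced by doxycycline; Schedule: overnight RGS4 induction, 30 min dye load 37 °C, 20 min compound RT; Detection: calcium dye Fluo4 fluorescence; Read-out: Agonist-evoked peak-minus-minimum fluorescence over baseline, integrated ratio, B score.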
* hit, by the source's call; i = inactive.

SMILES	MrgX1 antag	MrgX1 ag	RGS4 block	MrgX1 PAM	RGS4 pot
CCN1/C(=C/c2ccc3cc(C)ccc3[n+]2CC)Sc2ccc3sccc3c21	i	39*	i	i	i
COc1cc2c(cc1OC)C(COc1ccc([N+](=O)[O-])cc1)NCC2 (configuration not stated)	i	i	i	i	i
CCCN1CCc2c(sc(NC(=S)NC(=O)c3ccccc3)c2C#N)C1	i	80*	i	i	i
Cc1ccc(/C(=N\O)c2oc3c(C)c4oc(=O)cc(C)c4cc3c2C)cc1	i	i	i	10*	-8.1*
Cc1ccc(NS(=O)(=O)c2ccc(NC(=O)c3ccccc3C(=O)O)cc2)cc1C	i	i	i	i	i
C=CCC(O)(CCN1CCCCC1)c1ccccc1 (configuration not stated)	i	i	i	i	i
C=CCN1C(=O)/C(=C\C=C2\N(C)c3ccccc3C2(C)C)SC1=S	i	31*	i	i	i
CC(=O)c1c(C)[nH]c(C(=O)OCCOc2ccccc2)c1C	i	i	i	i	i
COc1ccc(C2NC(=O)c3ccccc3O2)cc1 (configuration not stated)	i	i	i	i	i
CCOc1ccc(-c2c(C(=O)N/N=C/c3c[nH]c4ccccc34)nnn2-c2nonc2N)cc1	i	i	i	i	i
Cc1ccc(C)c(S(=O)(=O)N2CCN(C(=O)Cc3ccccc3)CC2)c1	i	i	i	i	i
COc1cc(OC)cc(C(=O)NCCn2ccc3ccccc32)c1	i	i	i	i	i
C#CCOCCOCCOCCNc1nc(N2CCN(C(=O)[C@H](CCCCN)n3cc(C(N)CO)nn3)CC2)nc(N2CCN(C(=O)[C@H](CCC(=O)O)n3cc(C(N)[C@H](C)CC)nn3)CC2)n1 (some centres not stated)	-4.5*	i	i	i	i
CCCN1C(=O)c2ccc(C(=O)Nc3ccccc3C(=O)O)cc2C1=O	i	i	i	i	i
C/C(=N\NC(=O)CC(C)C)c1ccc(N2CCCCC2)cc1	i	i	i	i	i
Cc1ccc(C(=O)c2ccc([N+](=O)[O-])cc2)cc1	i	i	i	i	i
O=C(NC1CCS(=O)(=O)C1)c1ccc2c(c1)OCO2 (configuration not stated)	i	i	i	i	i
CC1CCCCN1C(=S)Nc1ccc2nc3n(c(=O)c2c1)CCCCC3 (configuration not stated)	i	i	i	i	i
Cc1cc(C(=O)NC2CCCCC2)c2cc(F)ccc2n1	i	i	i	i	i
CCCSc1nc(C)c2cc(C)cc(C)c2n1	i	i	i	i	i
CCOC(=O)C1CCCN(C(=O)c2cc(Nc3ccc(OC)c(OC)c3)nc3ccccc23)C1 (configuration not stated)	i	i	i	i	i
Cc1ccc(NS(=O)(=O)c2cc(Br)cnc2N)c(Cl)c1	i	i	i	i	-7*
Cc1ccccc1CCNC(=O)C1CC(O)CN1C(=O)Nc1ccccc1 (configuration not stated)	i	i	i	i	i
CCN(CC)CCNC(=O)c1ccc(Sc2ccc(Cl)cc2)c(NC(C)=O)c1	i	i	i	i	i
O=C(NN1C(=O)C2C3C=CC(C3)C2C1=O)c1ccncc1 (configuration not stated)	i	i	i	i	i
SMILES	MrgX1 antag	MrgX1 ag	RGS4 block	MrgX1 PAM	RGS4 pot
N#Cc1c2ccc(O)cc2n2ccccc12	i	46*	i	i	i
N=C1/C(=C\c2ccc(-c3cccc(C(=O)O)c3)o2)C(=O)N=C2SC=C(c3ccccc3)N12	i	i	i	7.1*	i
Cc1c(C(=O)N2CCN(Cc3ccc4c(c3)OCO4)CC2)sc2ncnc(N3CCN(c4ccccc4F)CC3)c12	-5.4*	i	i	i	i
COc1ccc(/C=C2\SC(=S)N(NS(=O)(=O)c3ccccc3)C2=O)c(OC)c1	-8.7*	i	i	i	-7.5*
CCCSc1nnc(NC(=O)c2sc3nc(-c4cccs4)ccc3c2N)s1	i	38*	i	i	i
Cc1ccc(C(=O)N=c2sccn2C)o1	i	i	i	i	i
Cc1nn(-c2ccccc2)c(C)c1NC(=O)COC(=O)c1ccc(Cl)c(N)c1	i	i	i	i	-7*
COc1ccccc1C1CCN(c2cc(O)ccc2[N+](=O)[O-])CC1	i	i	i	i	i
COc1ccc(CCNC(=O)C(=O)NCC2CCCN2S(=O)(=O)c2ccccc2)cc1OC (configuration not stated)	i	i	i	i	-9.4*
CCO[C@@H]1OC(C(=O)N2CCN(Cc3ccc4c(c3)OCO4)CC2)=C[C@H](c2coc3ccccc3c2=O)[C@H]1CCCO	-5.1*	i	i	i	i
O=C(O)c1ccccc1-c1ccccc1C(=O)Nc1ccc(-c2nc3cc(Cl)ccc3o2)cc1	-5.6*	i	i	i	i
Cc1ccc(F)c(N=Cc2c(O)c3ccccc3oc2=O)c1	i	i	i	i	i
CCN1C(=O)[C@H]2[C@@H](c3ccc(-c4ccccc4)cc3)N[C@@](CC(C)C)(C(=O)OC)[C@H]2C1=O	i	i	i	i	i
N#Cc1nc(COc2ccccc2)oc1N1CCOCC1	i	i	i	i	-7.2*
CSc1ccc(S(=O)(=O)N2CCC(C(=O)Nc3cccnc3)CC2)cc1	i	i	i	i	i
N#Cc1nc(COc2ccc(Cl)cc2)oc1N1CCN(Cc2ccccc2)CC1	i	i	i	i	-7*
Cc1cccc(NC(=O)CCCCCN2C(=O)[C@@H]3Cc4ccccc4CN3C2=O)c1	i	i	i	i	i
CCOc1ccccc1NS(=O)(=O)c1ccc(-c2cnc(C3CC3)o2)cc1	i	i	i	i	i
Cc1cc(NC(=O)C(C)SCC(=O)Nc2cc(C(F)(F)F)ccc2N2CCCCC2)no1 (configuration not stated)	i	i	i	i	i
Cc1ccc2oc(-c3cccc(NC(=S)NC(=O)/C=C/c4ccco4)c3)nc2c1	i	i	i	i	-7.1*
O=C(/C=C/c1ccccc1)CC(O)(c1ccccc1)C(F)(F)C(F)F (configuration not stated)	i	i	i	i	-8.9*
Cc1cccc(N2CCN(C(=O)c3ccc4c(c3)NC(=O)C(CSCc3cccc(F)c3)N4)CC2)c1C (configuration not stated)	i	34*	i	i	i
CC(C)C1OC2c3cccc4cccc(c34)C2N1c1ccccc1 (configuration not stated)	i	39*	i	i	i
